From PubChem BioAssay
Rin1 Abl inh: inhibitors of Rin1-Abl protein binding, primary screen, biochemical, TR-FRET; Tyrosine-protein kinase ABL1 (Homo sapiens) + Ras and Rab interactor 1 (Homo sapiens), …; inhibition, % at 7.35 µM; 360,000 compounds, 0.4% hits; in the data active means inhibition above about 5%, passing the limit was not always enough
SR-BI DiI inh: inhibitors of SR-BI mediated HDL lipid uptake, primary screen, ldlA[mSR-BI] cells, fluorescence, single point; Scavenger receptor class B member 1 (Mus musculus), Q61009; ldlA[mSR-BI] CHO cells, DiI-HDL uptake fluorescence, 3 h; inhibition, % at 12.5 µM; 320,000 compounds, 0.96% hits;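 active means mean replicate inhibition of at least 70% and a set share of replicates each scoring 70 or more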
GRK2 aptamer HTS: compounds blocking aptamer binding on GRK2 – biochemical, human GRK2, bead flow cytometry, HTS, primary screen; FAM-aptamer displacement from GRK2; inhibition of aptamer binding, % at 10 µM; 330,000 compounds, 0.59% hits;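 active means inhibition of aptamer binding above 40%, roughly 3 SD of noise, on plates passing a quality check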;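 further: median bead fluorescence of bound FAM aptamer so fluorescent compounds give negative values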
SR-BI DiI-HDL act: activators of SR-BI mediated DiI-HDL uptake, primary screen, ldlA[mSR-BI] CHO cells, DiI fluorescence; AID 504775, 2011; 320,000 compounds, 0.096% hits; activation, % at 12.5 µM; 3 h; 100 = double the neutral-control signal;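 active means mean replicate activation of at least 60% and every replicate at or above 60%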
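Test system: SR-BI-overexpressing, LDLR-lacking CHO cells. Measured by: DiI fluorescence, bottom read. Medium: Ham's F12 with 0.5% BSA, HEPES 25 mM, pH 7.4. Timing: 3 h uptake period with compound, 37 °C.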
Hits are given with their value; i = inactive; nt = not tested or not shown. Sampled rows, rich in hits. Any-hit rate of the full collection: about 1.9%.

SMILES	Rin1 Abl inh	SR-BI DiI inh	GRK2 aptamer HTS	SR-BI DiI-HDL act
CCCN(CCC)c1ccc(/C=C/c2ccc3cc(OCC)ccc3n2)cc1	i	71.3	i	i
COc1cc2ccccc2cc1C(=O)Nc1ccccc1N1CCN(S(C)(=O)=O)CC1	i	89	i	i
CCCCN(C)c1c(C)nc2ccc(C(=O)NCCCn3ccnc3)cn12	i	nt	nt	nt
Cc1cnc(CNC(=O)c2csc([C@H]3C[C@H](O)[C@@H](CO)O3)n2)cn1	i	nt	nt	nt
Cc1cccc(Nc2nc3c(c(=O)n(C)c(=O)n3C)n2Cc2ccccc2)c1	i	i	nt	i
COc1ccccc1CCNC(=O)c1cccc(NC(=O)CC2SC(N3CCCCC3)=NC2=O)c1 (centres undefined)	i	80.5	nt	i
Cc1nn(-c2ccc(N3CCCCC3)nn2)c(C)c1CCC(=O)Nc1cc(F)ccc1F	i	72	i	i
COc1ccc2cc(C[C@@H]3CC[C@@H](CNC(N)=O)O3)ccc2c1	i	i	i	i
Cc1ccc(-c2ccc(/C=N/NC(N)=S)o2)cc1	i	96	i	i
COc1ccc(/C=N/NC(=O)c2cccc([N+](=O)[O-])c2)c2ccccc12	i	75	i	i
CC(=O)C1=CCC(c2ccccc2)N(S(=O)(=O)c2cccc(C)c2)C1 (centres undefined)	i	nt	nt	nt
CCN(CC)c1ccc(/C=C(/C#N)c2nc3ccc(C)cc3[nH]2)c(OC(C)C)c1	i	101.8	i	i
CC(C)(C)C(=O)Nc1ccc(C(=O)N/N=C/c2ccccc2OC(=O)c2ccccc2)cc1	i	122	i	i
N#Cc1cccc(NC(=O)c2ccccc2C(=O)O)c1	i	i	i	i
CC1CN(S(=O)(=O)c2cccc(C(=O)OCc3cc(=O)oc4cc(O)ccc34)c2)CC(C)O1 (centres undefined)	i	i	i	i
CC(C)(C)C(=O)NC1CC2CCCC(C1)N2C(=O)Nc1ccccc1 (centres undefined)	i	i	i	i
COc1ccccc1N(C)S(=O)(=O)c1ccc(C(=O)Nc2ccc(N3CCOCC3)cc2)cc1	i	i	i	i
CCn1c(C)nc2cc(C(=O)NNC(=O)CN(C)S(=O)(=O)c3ccc(NC(C)=O)cc3)ccc21	i	i	100	i
Cc1ccc(-n2c(N)c(C#N)c(-c3ccc(Cl)cc3)c(C#N)c2=O)cc1	i	i	i	i
CCOC(=O)C1=C(CN2CCC(C)CC2)NC(=O)NC1c1ccc(Cl)cc1 (centres undefined)	i	78	i	i
COc1ccc(-c2c(-c3cc(OC)cc(OC)c3)n(C)c3ccc(-c4ccc(N(C)C)nc4)cc23)cc1	i	83	i	i
Cc1cc(OCC(=O)Nc2ccc(N3CCCC3)cc2)cc(C)c1Cl	i	87	i	i
COc1ccccc1Cn1c(=S)[nH]c2cc(C(=O)N3CC(C)CC(C)C3)ccc2c1=O (centres undefined)	i	nt	nt	nt
CC(N)c1csc(Nc2ncccn2)n1 (centres undefined)	i	nt	nt	nt
Cc1c(NC(=O)CSc2nnc3c4ccccc4n(CCc4ccccc4)c3n2)c(=O)n(-c2ccccc2)n1C	i	81.6	i	i
SMILES	Rin1 Abl inh	SR-BI DiI inh	GRK2 aptamer HTS	SR-BI DiI-HDL act
Cn1nnnc1SCC1=C(C(=O)O)N2C(=O)C(NC(=O)C3CC3c3ccccc3)C2SC1 (centres undefined)	i	i	i	i
CC1=C(C)/C(=N\OS(=O)(=O)c2ccccc2)C=CC1=O	i	87	i	i
COc1ccc2nc(N3CCCCC3)c(/C=C3\SC(=S)NC3=O)cc2c1	6.6	i	i	i
NS(=O)(=O)c1ccc(NC(=O)c2ccc(-c3ccccc3)cc2)cc1	i	i	nt	i
CCCCn1c(NC(C)=O)c(C#N)c2nc3ccccc3nc21	i	i	i	i
NC(=S)N/N=C\c1ccc(-c2cccc(Cl)c2Cl)o1	i	79	i	i
COCCNC(=O)C1(C)CCN(Cc2cccc(Oc3ccccc3)c2)C1 (centres undefined)	i	nt	nt	nt
Cc1noc(C)c1-c1ccc(C(=O)Nc2ccccc2)c2occc12	i	nt	nt	nt
COC(=O)c1ccc(NC(=O)CCN2CCOCC2)cc1	i	i	i	i
CCOc1ccc(/C=N/NC(=O)Cc2csc(Nc3cccc(C(F)(F)F)c3)n2)c(OCC)c1	i	81.1	i	i
Cc1cc(C)n2nc(SCC(=O)Nc3ccc(O)cc3)nc2n1	i	nt	i	nt
O=C(CCNC(=O)c1ccccc1Cl)Nc1ccc(S(=O)(=O)Nc2nccs2)cc1	i	i	i	i
CCN1/C(=C/c2ccc3ccccc3[n+]2CC)C=Cc2ccccc21	i	87	i	i
CCN(Cc1ccccc1)C(=O)COC(=O)c1cnc(C)cn1	i	i	i	i
N#Cc1sc2nc(-c3cccs3)cc(-c3ccccc3)c2c1N	i	84.0	i	i
CC(C)(C)C(=O)Nc1ccc(C(=O)N/N=C/c2ccccc2OC(=O)c2ccc(Cl)cc2)cc1	i	97	i	i
